Assay results of several laboratories.
Compare with care: the assays were run in different laboratories.
Target: Serine/threonine-protein kinase Nek3 (NEK3, Homo sapiens, UniProt P51956)
One construct used (P51956 1-506): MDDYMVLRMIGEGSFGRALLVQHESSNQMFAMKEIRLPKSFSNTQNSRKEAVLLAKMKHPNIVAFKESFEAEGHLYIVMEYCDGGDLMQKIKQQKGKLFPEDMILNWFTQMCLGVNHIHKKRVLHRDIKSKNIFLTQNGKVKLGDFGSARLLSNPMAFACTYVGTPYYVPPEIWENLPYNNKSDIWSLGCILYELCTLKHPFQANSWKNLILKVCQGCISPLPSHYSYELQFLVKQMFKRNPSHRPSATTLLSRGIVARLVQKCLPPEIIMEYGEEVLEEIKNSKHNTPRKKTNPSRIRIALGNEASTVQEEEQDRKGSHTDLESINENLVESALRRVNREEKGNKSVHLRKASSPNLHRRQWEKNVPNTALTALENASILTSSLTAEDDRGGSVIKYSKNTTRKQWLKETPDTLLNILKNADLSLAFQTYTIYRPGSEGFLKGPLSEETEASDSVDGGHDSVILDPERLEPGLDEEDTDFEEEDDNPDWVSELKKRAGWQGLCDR

SMILES | effect on | mode | method | tested at | endpoint | result
Cc1sc(C(=O)NC2COC2)cc1-n1cc(NC(=O)Nc2c(F)cccc2Cl)cn1 | enzyme activity | inhibitor | – | 10 µM | remaining activity | 87.5%
CCN(CC)CCNC(=O)c1c(C)[nH]c(/C=C2\C(=O)Nc3ccc(F)cc32)c1C | cell-free assay | – | – | 0.5 µM | remaining signal | 91.6%
CNCc1ccccc1-c1csc([C@@H](C)Nc2nc(C)nc3cc(OC)c(OC)cc23)c1 | cell-free assay | – | competition with immobilised ligand | 1 µM | remaining binding | 100%
N#CCCc1ccc2c(c1)-c1[nH]c3ccc([N+](=O)[O-])cc3c1CC(=O)N2 | cell-free assay | – | – | 0.5 µM | remaining signal | 104%
CCCCNc1ncc2c(-c3ccc(F)cc3)nn(C[C@H]3CC[C@H](N)CC3)c2n1 | target engagement in cells | inhibitor | chemoproteomics | 20 mM | inhibition | 10.1%
CCN(CC)c1ccc(C2=NNC(=O)CC2C)cc1[N+](=O)[O-] (stereo not drawn) | enzyme activity | inhibitor | – | 10 µM | remaining activity | 90%
CCCOc1ccc(OC)c(F)c1C(=O)c1ccc(C(=O)N[C@@H]2CNC[C@H]2NC(=O)c2ccc3[nH]ncc3c2)cc1 | enzyme activity | inhibitor | – | 10 µM | remaining activity | 101%
C[C@H](c1ccnc(Nc2nc3ccc(-c4cc(N(C)C)ncn4)cc3[nH]2)c1)N1CCN(C(=O)CC(F)(F)F)CC1 | cell-free assay | – | competition with immobilised ligand | 0.1 µM | remaining binding | 100%
Cn1cnc(Br)c1C1=CN(c2ncnc3[nH]cnc23)CCS1 | enzyme activity | inhibitor | radiometric | 2 µM | inhibition | 79.9%
Nc1c(C(=O)NCc2ccc(C(=O)NCCCC3CCCCC3)cc2)cnn1-c1ccccc1 | cell-free assay | – | competition with immobilised ligand | 0.1 µM | remaining binding | 100%
CCCS(=O)(=O)Nc1ccc(F)c(C(=O)c2c[nH]c3ncc(-c4ccc(Cl)cc4)cc23)c1F | enzyme activity | inhibitor | – | 1 µM | inhibition | < 10%
CC(C)(C)c1nc2c(s1)c1nc(N)ncc1c1ccc(NS(=O)(=O)c3c(F)cccc3F)c(F)c12 | enzyme activity | inhibitor | radiometric | 1 µM | remaining activity | 118%
Cc1ccc(NC(=O)c2ccc(C)c(C(F)(F)F)c2)cc1C#Cc1nn(C2CCC(O)CC2)c2ncnc(N)c12 (stereo not drawn) | cell-free assay | – | – | 10 µM | remaining signal | 102%
COc1cccc2c(NCc3ccccc3)nc(-n3c(N)nc4ccccc43)nc12 | target engagement in cells | inhibitor | chemoproteomics | 20 mM | inhibition | 2.9%
C[C@H](NC(=O)c1cnc2n1[C@](C)(Cc1ccc(C#N)cc1)C(=O)N2c1cc(Cl)c(F)c(Cl)c1)C(=O)NC1(c2ccccn2)CC1 | cell-free assay | – | competition with immobilised ligand | 1 µM | remaining binding | 100%
CNC(=O)c1cc(Oc2ccc(NC(=O)Nc3ccc(Cl)c(C(F)(F)F)c3)cc2)ccn1 | cell-free assay | – | – | 0.5 µM | remaining signal | 97.2%
O=C(Nc1cnn(-c2csc(C(=O)NC3COC3)c2)c1)Nc1c(F)cccc1Cl | enzyme activity | inhibitor | – | 5 µM | remaining activity | 87.2%
CO[C@@H](C)c1c(Nc2ccc([C@@H](N(C)C(=O)C3CCS(=O)(=O)CC3)C(F)(F)F)cc2)cnc2cc(Cl)nn12 | cell-free assay | – | competition with immobilised ligand | 1 µM | remaining binding | 61%
